Blank lines part the entries; values can stand above or below the compound they belong to. Active and inactive are the calls of the source. The calls are words filed in the database; no cut-off is given here.
Columns and labels:
Cavia porcellus [1] = experiment: Inhibition of ovalbumin-induced lung eosinophilia in Dunkin-Hartley guinea pig at 0.01 to 3 umol/kg administered intratracheally 24 hrs before ovalbumin challenge; format: functional, organism-based
How it was run: (§1)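 Sensitized guinea pigs challenged on day 20 after first sensitization with a 1 h aerosol of OVA (10 μg/mL in saline); sham group received saline aerosol. Compound given intratracheally as a dry powder formulation 2 h or 24 h before challenge. Read-out was airway/lung eosinophil influx.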

Cavia porcellus [2] = experiment: Inhibition of ovalbumin-induced lung eosinophilia in Dunkin-Hartley guinea pig at 3 umol/kg administered intratracheally 2 hrs before ovalbumin challenge; format: functional; settings: inhaled or nasal; how it was run: as §1
Cavia porcellus [3] = experiment: Inhibition of ovalbumin-induced lung eosinophilia in Dunkin-Hartley guinea pig at 1 umol/kg administered intratracheally 2 hrs before ovalbumin challenge; format: functional; settings: inhaled or nasal; how it was run: as §1
Cavia porcellus [4] = experiment: Inhibition of ovalbumin-induced lung eosinophilia in Dunkin-Hartley guinea pig at 0.1 umol/kg administered intratracheally 2 hrs before ovalbumin challenge; format: functional; settings: inhaled or nasal; how it was run: as §1
Cavia porcellus [5] = experiment: Inhibition of ovalbumin-induced lung eosinophilia in Dunkin-Hartley guinea pig administered intratracheally 2 hrs before ovalbumin challenge; format: functional; how it was run: as §1
[6] = Permeability across apical to basolateral side in human Calu3 cells at 1.5 to 7 uM up to 120 mins by LC-MS/MS analysis; format: ADME, cell-based; settings: calu-3, 2 h
How it was run: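 Calu-3 cells grown on Transwell filters in MEM at 37 °C, 5% CO2, for 3 days plus a further 11–27 days until confluent. Compound added apically at 1.5, 3.5 and 7 μM. Receiver compartment sampled at 0, 30, 60, 90, 120 min; quantified by LC−MS/MS.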

[7] = Metabolic stability in lung parenchyma of COPD patients under hydrolytic/proteolytic condition; format: ADME, tissue-based; settings: human
[8] = Metabolic stability in human plasma assessed as compound remaining at 5 uM after 1 hr by LC-MS/MS analysis; format: ADME, cell-free; settings: read-out: Stability
How it was run: (§2)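 Compound from 5 mM DMSO stock added to plasma at 5 μM final and incubated at 37 °C up to 120 min. Aliquots taken at 0, 15, 30, 60, 90, 120 min and quenched with 2 volumes of chilled acetonitrile, then centrifuged.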

[9] = Metabolic stability in rat plasma assessed as compound remaining at 5 uM after 1 hr by LC-MS/MS analysis; format: ADME, cell-free; settings: read-out: Stability; how it was run: as §2
[10] = Half life in human lung slices at 1 uM after 2 hrs by LC-MS/MS analysis; format: ADME, tissue-based
How it was run: (§3)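 Fresh lung slices preincubated 1 h at 37 °C under 95% O2/5% CO2 in DMEM/F12 with 10% FCS, then incubated with compound at 1 μM in MEM-Earle without phenol red for up to 2 h. Three replicates for human slices, four for rat. Compound measured by LC−MS/MS at 0, 20, 40, 60, 90, 120 min; testosterone (n = 2) checked slice viability.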

[11] = Half life in rat lung slices at 1 uM after 2 hrs by LC-MS/MS analysis; format: ADME, tissue-based; how it was run: as §3
Cavia porcellus [12] = experiment: Inhibition of ovalbumin-induced lung eosinophilia in Dunkin-Hartley guinea pig at 0.01 umol/kg administered intratracheally 2 hrs before ovalbumin challenge; format: functional; settings: inhaled or nasal; how it was run: as §1
U-937 [13] = experiment: Selectivity ratio of IC50 for bovine retina PDE6 to IC50 for PDE4 isolated from human U937 cells; format: cell-based
How it was run: (§4)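 PDE1 from bovine brain, PDE6 from bovine retina, PDE2/3/5 from human platelets. Each was tested in a radiometric two-step assay at five concentrations, in duplicate, starting at 30 μM with 1:10 serial dilution and 1% DMSO. […] Ratio = PDEx IC50 / PDE4 IC50.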

U-937 [14] = experiment: Selectivity ratio of IC50 for human platelet PDE5 to IC50 for PDE4 isolated from human U937 cells; format: cell-based; how it was run: as §4
U-937 [15] = experiment: Selectivity ratio of IC50 for human platelet PDE3 to IC50 for PDE4 isolated from human U937 cells; format: cell-based; how it was run: as §4
U-937 [16] = experiment: Selectivity ratio of IC50 for human platelet PDE2 to IC50 for PDE4 isolated from human U937 cells; format: cell-based; how it was run: as §4
[17] = molecular target: T1, cGMP-dependent 3',5'-cyclic phosphodiesterase (Homo sapiens, UniProt O00408); experiment: Inhibition of human platelet PDE2
T1 sequence (O00408 whole entry): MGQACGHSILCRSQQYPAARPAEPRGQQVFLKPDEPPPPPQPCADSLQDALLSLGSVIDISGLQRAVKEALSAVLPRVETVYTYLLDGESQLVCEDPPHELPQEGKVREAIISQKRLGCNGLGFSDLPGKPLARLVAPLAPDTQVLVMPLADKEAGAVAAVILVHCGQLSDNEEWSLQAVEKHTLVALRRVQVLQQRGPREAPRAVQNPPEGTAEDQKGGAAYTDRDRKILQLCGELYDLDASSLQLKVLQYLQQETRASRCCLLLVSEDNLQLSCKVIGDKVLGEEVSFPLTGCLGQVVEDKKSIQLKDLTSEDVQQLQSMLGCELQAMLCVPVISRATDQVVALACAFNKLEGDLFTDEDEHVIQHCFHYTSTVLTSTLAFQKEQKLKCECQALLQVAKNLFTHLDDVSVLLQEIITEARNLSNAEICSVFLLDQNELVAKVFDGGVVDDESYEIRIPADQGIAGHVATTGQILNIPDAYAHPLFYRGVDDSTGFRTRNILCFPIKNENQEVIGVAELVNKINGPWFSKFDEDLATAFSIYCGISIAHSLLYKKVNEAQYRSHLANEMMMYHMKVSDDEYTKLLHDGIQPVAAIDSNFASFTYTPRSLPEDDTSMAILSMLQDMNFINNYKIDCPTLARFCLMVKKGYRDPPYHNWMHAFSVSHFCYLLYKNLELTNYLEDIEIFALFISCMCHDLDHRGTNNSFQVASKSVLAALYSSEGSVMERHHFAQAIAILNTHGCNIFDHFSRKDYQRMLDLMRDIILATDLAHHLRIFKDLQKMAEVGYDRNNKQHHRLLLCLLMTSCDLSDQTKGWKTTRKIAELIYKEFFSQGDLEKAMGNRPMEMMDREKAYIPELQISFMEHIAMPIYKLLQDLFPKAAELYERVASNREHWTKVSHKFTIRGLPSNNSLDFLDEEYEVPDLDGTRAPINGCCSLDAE
How it was run: (§5)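 Radiometric two-step assay (modified Thompson–Appleman). PDE1 from bovine brain; PDE2, PDE3, PDE5 from human platelets; PDE6 from bovine retina. Compound tested in duplicate at five concentrations, starting at 30 μM with 1:10 serial dilution, 1% final DMSO.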

Phosphodiesterase 3 [18] = molecular target: T2, Phosphodiesterase 3 (Homo sapiens, UniProt Q14432+Q13370); experiment: Inhibition of human platelet PDE3; how it was run: as §5
[19] = Inhibition of bovine brain PDE1; parameters: species or system Bos taurus; how it was run: as §5
[20] = Apparent permeability across human Caco2 cells at 10 uM after 2 hrs by LC-MS/MS analysis; format: ADME, cell-based; settings: Caco-2
How it was run: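 Caco-2 cells cultured 24 h, then switched to enterocyte differentiation medium for 3 days to form monolayers. Test compound 10 μM in DMEM (1% DMSO) added apically; apical pH 6.5, basolateral pH 7.4. After 2 h at 37 °C, apical, basolateral and starting solutions quantified by LC−MS/MS. Papp (nm/s) = flux/initial donor concentration; caffeine and cimetidine run as references.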

[21] = Inhibition of bovine retina PDE6; parameters: species or system Bos taurus; how it was run: as §5
[22] = Half life in human lung S9 fraction; format: ADME, tissue-based
How it was run: (§6)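 Lung S9 fraction (0.5 mg protein/mL) incubated in duplicate with compound at 1 μM in Dulbecco's buffer pH 7.4, 37 °C, with 1 mM NADPH. Samples taken at 0, 15, 30, 60 min and quenched in ice-cold acetonitrile; unchanged compound measured by LC−MS/MS. Controls were no-NADPH and buffer-only incubations; 7-ethoxyresorufin 1 μM served as phase I positive control.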

[23] = Plasma protein binding in human at 5 uM after 5 hrs by LC-MS/MS analysis; format: ADME, cell-free; settings: read-out: PPB (converted)
How it was run: (§7)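 Equilibrium dialysis: plasma spiked at 5 μM (from 500 μM stock) dialysed against phosphate buffer pH 7.4 for 5 h at 37 °C with slow rotation. Samples extracted with ACN/MeOH containing verapamil internal standard, centrifuged, and analysed by LC−MS/MS.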

[24] = Metabolic stability in human lung S9 fraction assessed as compound remaining at 1 uM after 1 hr by LC-MS/MS analysis; format: ADME; settings: read-out: Stability; how it was run: as §6
[25] = Half life in rat lung S9 fraction; format: ADME, tissue-based; how it was run: as §6
U-937 [26] = experiment: Selectivity ratio of IC50 for bovine brain PDE1 to IC50 for PDE4 isolated from human U937 cells; format: cell-based; how it was run: as §4
[27] = Metabolic stability in rat lung S9 fraction assessed as compound remaining at 1 uM after 1 hr by LC-MS/MS analysis; format: ADME; settings: read-out: Stability; how it was run: as §6
[28] = Plasma protein binding in rat at 5 uM after 5 hrs by LC-MS/MS analysis; format: ADME, cell-free; settings: read-out: PPB (converted); how it was run: as §7
[29] = n-Octanol-buffer partition coefficient, log D of the compound at pH 7.4 by shake-flask method
Phosphodiesterase 4 [30] = molecular target: T3, Phosphodiesterase 4 (Homo sapiens, UniProt P27815+Q08499+Q07343+Q08493); experiment: Inhibition of PDE4 activity in human PBMC assessed as inhibition of LPS-induced TNFalpha release after 18 hrs by ELISA
How it was run: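 Human PBMCs plated at 10^5 cells/well in RPMI 1640 without phenol red plus 10% FBS, at 37 °C, 5% CO2. Compound added at 10^-15 to 10^-6 M (final DMSO 0.2%), with E. coli LPS at 3 ng/mL final, for 18 h. TNFα in supernatant measured by paired-antibody ELISA. IC50 from four-parameter logistic nonlinear regression, reported with 95% confidence intervals.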

Phosphodiesterase 4 [31] = molecular target: T3, Phosphodiesterase 4; experiment: Inhibition of PDE4 isolated from human U937 cells assessed as […] by LANCE assay; format: cell-free; settings: u-937
[32] = molecular target: 3',5'-cyclic-AMP phosphodiesterase 4D (Homo sapiens) (UniProt Q08499); settings: Sf9
Sequence of 3',5'-cyclic-AMP phosphodiesterase 4D (Homo sapiens) (Q08499 whole entry): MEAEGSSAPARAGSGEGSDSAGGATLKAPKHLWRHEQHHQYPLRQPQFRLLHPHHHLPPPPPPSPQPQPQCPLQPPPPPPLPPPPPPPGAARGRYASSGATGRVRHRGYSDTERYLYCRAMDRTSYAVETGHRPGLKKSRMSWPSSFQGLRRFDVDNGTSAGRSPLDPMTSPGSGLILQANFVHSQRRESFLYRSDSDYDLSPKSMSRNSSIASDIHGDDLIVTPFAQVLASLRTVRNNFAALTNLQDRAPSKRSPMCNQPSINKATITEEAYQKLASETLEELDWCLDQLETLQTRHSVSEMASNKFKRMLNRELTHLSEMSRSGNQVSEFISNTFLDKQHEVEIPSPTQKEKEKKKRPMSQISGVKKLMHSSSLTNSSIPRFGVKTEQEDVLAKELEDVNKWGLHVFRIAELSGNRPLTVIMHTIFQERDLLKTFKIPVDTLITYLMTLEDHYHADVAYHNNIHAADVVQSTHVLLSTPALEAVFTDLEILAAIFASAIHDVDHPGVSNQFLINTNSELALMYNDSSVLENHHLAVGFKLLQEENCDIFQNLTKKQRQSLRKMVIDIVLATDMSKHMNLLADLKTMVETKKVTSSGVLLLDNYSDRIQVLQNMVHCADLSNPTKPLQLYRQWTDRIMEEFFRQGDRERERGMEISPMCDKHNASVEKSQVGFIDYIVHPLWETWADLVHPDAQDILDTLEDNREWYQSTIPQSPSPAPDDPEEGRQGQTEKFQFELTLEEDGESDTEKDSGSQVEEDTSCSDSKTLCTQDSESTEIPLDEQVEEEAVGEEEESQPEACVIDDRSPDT

[33] = molecular target: 3',5'-cyclic-AMP phosphodiesterase 4B (Homo sapiens) (UniProt Q07343); settings: Sf9
Sequence of 3',5'-cyclic-AMP phosphodiesterase 4B (Homo sapiens) (Q07343 whole entry): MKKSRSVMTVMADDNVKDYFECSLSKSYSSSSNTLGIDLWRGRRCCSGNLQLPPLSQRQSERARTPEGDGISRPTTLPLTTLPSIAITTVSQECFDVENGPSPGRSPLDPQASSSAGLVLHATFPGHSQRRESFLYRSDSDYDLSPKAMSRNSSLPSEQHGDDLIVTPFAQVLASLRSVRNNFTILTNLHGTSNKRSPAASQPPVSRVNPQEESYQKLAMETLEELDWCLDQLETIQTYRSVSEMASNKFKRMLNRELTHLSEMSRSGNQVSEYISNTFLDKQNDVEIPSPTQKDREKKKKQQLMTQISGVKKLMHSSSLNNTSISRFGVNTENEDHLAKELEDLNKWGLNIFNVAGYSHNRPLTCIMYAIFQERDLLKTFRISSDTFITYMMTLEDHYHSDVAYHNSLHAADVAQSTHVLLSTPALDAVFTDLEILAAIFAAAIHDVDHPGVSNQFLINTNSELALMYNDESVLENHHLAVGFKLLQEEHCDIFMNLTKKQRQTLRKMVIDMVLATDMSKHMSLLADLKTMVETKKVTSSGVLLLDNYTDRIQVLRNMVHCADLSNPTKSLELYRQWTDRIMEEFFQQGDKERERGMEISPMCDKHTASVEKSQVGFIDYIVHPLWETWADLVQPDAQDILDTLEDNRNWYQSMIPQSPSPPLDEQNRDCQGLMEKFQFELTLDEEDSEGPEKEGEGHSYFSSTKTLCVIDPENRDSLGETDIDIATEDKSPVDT

Cavia porcellus [34] = experiment: Inhibition of ovalbumin-induced lung eosinophilia in Dunkin-Hartley guinea pig at 0.3 umol/kg administered intratracheally 2 hrs before ovalbumin challenge; format: functional; settings: inhaled or nasal; how it was run: as §1
[35] = molecular target: T1, cGMP-dependent 3',5'-cyclic phosphodiesterase; experiment: Inhibition of human platelet PDE2 at 10 uM
Phosphodiesterase 3 [36] = molecular target: T2, Phosphodiesterase 3; experiment: Inhibition of human platelet PDE3 at 10 uM
[37] = molecular target: cGMP-specific 3',5'-cyclic phosphodiesterase PDE5 (Homo sapiens) (UniProt O76074); experiment: Inhibition of human platelet PDE5 at 10 uM

permeability [6]: impermeable | Stability [7]: Stable | remaining at 1 h, 5 µM [8]: 100% | remaining at 1 h, 5 µM [9]: 100% | half-life at 1 µM [10]: 237 min | half-life at 1 µM [11]: 172 min | IC50 [17]: > 1000 nM | IC50 (Phosphodiesterase 3 [18]): > 1 µM | IC50 [19]: > 1000 nM | Papp at 2 h, 10 µM [20]: < 1 ×10⁻⁶ cm/s | IC50 [21]: > 1000 nM | half-life [22]: > 280 min | fraction unbound at 5 h, 5 µM [23]: 0.0002 | remaining at 1 h, 1 µM [24]: 100% | half-life [25]: 189 min | remaining at 1 h, 1 µM [27]: 88% | fraction unbound at 5 h, 5 µM [28]: 0.008 | logD [29]: 4.48 | IC50 (Phosphodiesterase 4 [30]): 0.06 nM | IC50 (Phosphodiesterase 4 [31]): 0.04 nM | T1/2 [32]: > 20 h | T1/2 [33]: > 20 h
SMILES: CS(=O)(=O)Nc1ccc(C(=O)O[C@@H](Cc2c(Cl)c[n+]([O-])cc2Cl)c2ccc(OC(F)F)c(OCC3CC3)c2)cc1OCC1CC1
inhibition (Cavia porcellus [1]): Active | inhibition in vivo at 3 µmol/kg (Cavia porcellus [2]): 100% | inhibition in vivo at 1 µmol/kg (Cavia porcellus [3]): 83% | inhibition in vivo at 0.1 µmol/kg (Cavia porcellus [4]): 66% | inhibition (Cavia porcellus [5]): Dose-dependent effect | ED50 (Cavia porcellus [5]; inhaled or nasal): 0.016 µmol/kg | inhibition in vivo at 0.01 µmol/kg (Cavia porcellus [12]): 47% | Ratio IC50 (U-937 [13]): > 20000 | Ratio IC50 (U-937 [14]): > 20000 | Ratio IC50 (U-937 [15]): > 20000 | Ratio IC50 (U-937 [16]): > 20000 | Ratio IC50 (U-937 [26]): > 20000

logD [29]: 4.43
SMILES: C[C@@H]1C[C@H]2[C@@H]3C[C@H](F)C4=CC(=O)C=C[C@]4(C)[C@@]3(F)[C@@H](O)C[C@]2(C)[C@@]1(OC(=O)c1ccco1)C(=O)SCF [FLUTICASONE FUROATE]
inhibition in vivo at 0.3 µmol/kg (Cavia porcellus [34]): 90%

inhibition [35]: 0% | inhibition (Phosphodiesterase 3 [36]): 18% | IC50 (Phosphodiesterase 4 [31]): 3.45 nM | inhibition [37]: 58%
SMILES: O=C(OC(Cc1c(Cl)cncc1Cl)c1ccc(OC(F)F)c(OCC2CC2)c1)c1ccc(OC(F)F)c(OCC2CC2)c1 (racemic)

Reference: ChEMBL document CHEMBL3112486, “Novel class of benzoic acid ester derivatives as potent PDE4 inhibitors for inhaled administration in the treatment of respiratory diseases” (J Med Chem, 2014)
